Exocytosis inh = lytic granule exocytosis inhibition; TALL-104 LAMP-1 surface exposure, flow cytometry; cells stimulated with thapsigargin and PMA; inhibition, % at 10 µM; hit rate 0.66% among 360,000; AID 651702;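 active means inhibition above about 55%, limit read from the data; inconclusive means no clear call, values can overlap the other calls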
Myeloid diff 2 = compounds promoting myeloid differentiation; ER-HoxA9 myeloid progenitors, lysozyme-GFP differentiation, flow cytometry; calls only at 10 µM; hit rate 1% among 360,000;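 active means normalized GFP-positive differentiation at or above the plate's own cutoff, the solvent-only control mean plus 3 SD; inconclusive means no clear call, values can overlap the other calls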;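 further: cells exposed to compound for four days before flow analysis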
CSN deneddyl inh = blocks human CSN-mediated cullin deneddylation | Purified CSN, SCF-Nedd8-OG deneddylation, fluorescence polarization | hit rate 0.38% among 360,000 | inhibition, % at 12.5 µM | Q92905;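 active means pattern-corrected inhibition above about 35%, with an unprinted fluorescence ratio check between 0.5 and 1.5, limit read from the data, passing the limit was not always enough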
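test system = HEK293T-derived human Csn5 enzyme | amount = 0.24 nM Csn5 enzyme, final concentration | medium = Tris/NaCl/DTT buffer, pH 7.5 | schedule = 90 min reaction at room temperature | signal = FP | evaluation = inhibition of Csn5 cleavage, % | compound dosing = single dose of 12.5 µM compound with 0.25% DMSO | probe or stimulus = 10 nM SCFSkp2-Nedd8OG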
HNF4A DNA FP = change in binding of human HNF4 alpha to DNA | P41235 | HNF4a-FITC DNA binding, fluorescence polarization, 1 h | activity change, % at 10 µM | hit rate 0.3% among 360,000; in the data active means activity change above about 30%, passing the limit was not always enough
Target sequence (P41235 whole entry, looked up): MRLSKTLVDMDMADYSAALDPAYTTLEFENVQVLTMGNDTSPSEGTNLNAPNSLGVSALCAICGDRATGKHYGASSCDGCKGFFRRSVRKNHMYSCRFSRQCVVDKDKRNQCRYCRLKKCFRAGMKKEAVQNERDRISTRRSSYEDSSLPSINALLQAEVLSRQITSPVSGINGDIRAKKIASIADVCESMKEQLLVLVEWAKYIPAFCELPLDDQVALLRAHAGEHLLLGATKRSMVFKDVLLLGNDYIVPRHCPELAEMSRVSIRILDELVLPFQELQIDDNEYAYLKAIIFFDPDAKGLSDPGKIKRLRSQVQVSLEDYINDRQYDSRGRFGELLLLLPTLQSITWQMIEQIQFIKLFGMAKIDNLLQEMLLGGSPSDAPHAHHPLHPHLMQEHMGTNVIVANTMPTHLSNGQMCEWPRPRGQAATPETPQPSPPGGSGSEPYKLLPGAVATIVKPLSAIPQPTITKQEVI
Large screens that a line does not name were inactive. Compounds with a hit are over-represented: about 2.2% of the library has one in this group of screens.

CCOC(=O)c1c(NC(=O)CSc2nc3ccccc3s2)sc(C)c1C	Myeloid diff 2 active
CN(c1ccc(C(=O)Nc2ccc3c(c2)OCCO3)cc1)S(C)(=O)=O	Myeloid diff 2 active
CCCCCCCCOC(=O)c1c(CSC(=N)N)n(C)c2cc(Br)c(OC(C)=O)cc12	Exocytosis inh 72.4
Cc1ccc(C(=O)NC(=S)Nc2ccc(-c3ccc(CO)o3)cc2)cc1	none
CC(C)C(N)c1csc(NC(=O)Nc2cccc(Cl)c2)n1 (centres undefined)	Myeloid diff 2 active
CCOc1ccc(/C=c2\sc3nc(-c4ccco4)nn3c2=O)cc1OCC	none
COc1ccc([C@H]2C[C@@H](n3cc(COC(=O)c4ccccc4)nn3)[C@H](O)CN2C(=O)C2CCCCC2)cc1	none
COc1cc(OC)c(C2Nc3cccc4cccc(c34)N2)c(OC)c1	Exocytosis inh 75.6, Myeloid diff 2 inconclusive
COc1ccc(S(=O)(=O)Nc2nc3ccccc3nc2Nc2cccc(C(=O)O)c2)cc1	none
CCc1nnc(NC(=O)CSc2nccn2-c2cccc(C)c2)s1	Myeloid diff 2 active
Cc1oc2c(CN3CCCC(C)C3)c(O)ccc2c(=O)c1-c1ccccc1 (centres undefined)	none
Cc1ccc(N(C(=O)c2snc(C(N)=O)c2N)C(CC(C)C)C(=O)NC2CCCC2)cc1 (centres undefined)	CSN deneddyl inh 110.5
O=C1CCCC2=C1C(c1ccc(O)c(Br)c1)C1=C(CCCC1=O)N2c1ccccc1	Myeloid diff 2 active
CCN(CC(=O)Nc1c(F)cccc1F)C(=O)CC1CCCC1	none
COc1cc(S(C)=O)ccc1-c1nc2ncccc2[nH]1 (centres undefined)	none
COc1cc2c(cc1OC)CN(c1nc(-c3cccnc3)nc3ccccc13)CC2	CSN deneddyl inh 37
COc1cc(C2NC(=O)c3ccccc3O2)ccc1OC(C)C (centres undefined)	Myeloid diff 2 active
COC(=O)C1=C(C)Nc2nnnn2C1c1cccnc1 (centres undefined)	none
Cc1cccc(C(=O)NC2CCN(C(=S)NCc3ccco3)CC2)c1	none
CCN(CC(=O)Nc1ccccc1C(F)(F)F)C(=O)CN1C(=O)NC(C)(c2ccc3ccccc3c2)C1=O (centres undefined)	none
C[C@H](NC(=O)[C@H]1N2C(=O)c3ccccc3C2SC1(C)C)C(=O)N1CCCCC1 (some centres undefined)	none
O=C(NNC(=O)c1ccncc1)Nc1cccc([N+](=O)[O-])c1	Exocytosis inh 90
CCOc1cccc(CNc2ccc(O)cc2)c1OCc1ccc(Cl)cc1	none
Cc1ccc(-n2nnnc2SCc2nc3sc(C)c(C)c3c(=O)[nH]2)cc1	none
O=S1(=O)N[C@@H](Cc2ccccc2)COc2cc(N3CCSCC3)ccc21	none
O=C(Nc1ccc2c3c(cccc13)CC2)c1ccco1	Myeloid diff 2 active
O=C(CCNC(=O)c1ccc([N+](=O)[O-])cc1)Nc1ccc(N2CCOCC2)cc1N1CCOCC1	none
CCCCN(C(=O)C1CCN(C(=O)c2ccccc2C)CC1)c1c(N)n(CCCC)c(=O)[nH]c1=O	Myeloid diff 2 active
CCOC(=O)C1=C(CSc2nc(-c3ccccc3)ccc2C#N)OC(N)=C(C#N)C1c1ccccc1 (centres undefined)	Myeloid diff 2 active, CSN deneddyl inh 38.8, HNF4A DNA FP 39.3
Oc1ccc(/C=N/Nc2cc(N3CCCC3)nc(N3CCCC3)n2)cc1	none
COC(=O)c1ccc(Nc2cc(C)nc(-c3ccccc3O)n2)cc1	HNF4A DNA FP 37.2
O=C1N/C(=C\c2ccccc2)c2ccccc21	Myeloid diff 2 active
COc1ccccc1N1CCN(S(=O)(=O)CCNC(=O)C2CCCC2)CC1	none
CC1CCc2cccc3c2N1c1cc(C#N)c(C#N)cc1O3 (centres undefined)	Myeloid diff 2 active
CCN(C[C@H]1N[C@@](C)(C(=O)OC)[C@H]2C(=O)N(C)C(=O)[C@@H]12)C(=O)Nc1ccccc1	none
COc1ccc(NC(=O)/C(C#N)=C/c2ncc([N+](=O)[O-])n2C)c(OC)c1	Exocytosis inh 97.0
O=C(NNC(=O)c1cccc([N+](=O)[O-])c1)c1ccncc1	none
O=C(CN(Cc1ccc(F)cc1)C(=O)CCC(=O)Nc1nccs1)NCC1CCCO1 (centres undefined)	Myeloid diff 2 active
Cc1cc(C(=O)N/N=C/c2ccc(-c3cccc([N+](=O)[O-])c3)o2)n[nH]1	none
COc1cc([N+](=O)[O-])ccc1-c1ccc(/C=N/NC(N)=O)o1	Myeloid diff 2 active, CSN deneddyl inh 43, HNF4A DNA FP 87
O=C(c1cccc(S(=O)(=O)NCc2ccccc2)c1)N1CCN(c2ccccc2)CC1	Myeloid diff 2 active
COC(=O)c1cc(NC(=O)CCc2c(C)nc3ncnn3c2C)cc(C(=O)OC)c1	Myeloid diff 2 active
N#CC(C#N)=c1ccc2c(c1)N1C3=C(CCCC3)CC3CCCCC31N=2 (centres undefined)	Exocytosis inh 64.0, Myeloid diff 2 active
CCOc1ccc(NS(=O)(=O)c2ccc3c(c2)N(C(C)=O)CC3)cc1	none
CCC(=O)Nc1c(S(=O)(=O)c2ccccc2)c2nc3ccccc3nc2n1C(C)c1ccccc1 (centres undefined)	none
C/C(CCc1oc2c(Br)cc(Br)cc2c1-c1ccc(C)o1)=N\O	Exocytosis inh 83
CCc1nn(C(CC)C(=O)NCc2cccc(OC)c2OC)c(=O)c2cc3occc3n12 (centres undefined)	none
O=C(c1ccc2nc3ccccc3c(=O)n2c1)N1CCN(Cc2ccc3c(c2)OCO3)CC1	HNF4A DNA FP 39
CCCCN1/C(=C/c2ccc3ccccc3[n+]2CC)Sc2ccccc21	Exocytosis inh 74, Myeloid diff 2 active
CCOc1cc(CNc2ccc(O)cc2)ccc1OCc1ccc(Cl)cc1Cl	CSN deneddyl inh 44
COc1ccc(S(=O)(=O)N2CCOCC2)cc1NC(=O)c1c(-c2ccccc2)noc1C	none
CN1CCC(=NNC(=O)C(=O)Nc2cccc(Br)c2)CC1	HNF4A DNA FP 31
N#Cc1ccccc1Cn1cc(/C=C/[N+](=O)[O-])c2ccccc21	Exocytosis inh 60.9
Cc1cc(S(=O)(=O)Nc2noc3ccccc23)ccc1F	none
CN(CC(=O)Nc1ccccc1Cl)C(=O)Cn1nnc(-c2ccc(F)cc2)n1	none
COc1ccc(N2CCN(C(=O)CCc3ccccc3OC)CC2)cc1	none
C[C@H](O)[C@@H]1CN2CCc3c([nH]c4ccccc34)[C@@H]2C[C@@H]1N(C)C(=O)c1ccco1	none
COc1ccc(OC)c(S(=O)(=O)Nc2ccc3c(c2)N(C(C)=O)CCC3)c1	none
N#C/C(=C(/O)CCl)c1nc2c(s1)CCc1ccccc1-2	Myeloid diff 2 active
S=C(Nc1ccc2nsnc2c1)N1CCCCCC1	Exocytosis inh 76.6
CCOc1ccc(C(=O)COC(=O)c2nc3nccc(C)n3n2)cc1	none
O=C(COc1ccc(S(=O)(=O)N2CCCCC2)cc1Cl)N1CCCC1	Myeloid diff 2 active
N#C/C(=C/c1ccc(N2CCCCC2)o1)C(=O)Nc1ccc2ccccc2c1	Exocytosis inh 63
COCCNC(=O)c1cc2c(c(-c3cccc(-c4cc5ccccc5o4)c3)n1)[C@H](CCO)N(S(=O)C(C)(C)C)C2 (some centres undefined)	none
Cc1cc(C)c(OCC(=O)OCC(=O)N2CCN(C(=O)c3ccco3)CC2)c(C)c1	none
